Experimental data pooled from the literature.
Compare with care: the assays were run in different laboratories.
Effect on: metabolic stability
Host: human

Cc1ncc2n1-c1ccc(Cl)cc1C(c1ccccc1F)=NC2 — hepatocyte CLint (hepatocytes; 0.5 µM, pH 7.4): 57.7 µL/min/10⁶ cells
C[C@]12CC[C@H]3[C@@H](CCC4=CC(=O)CC[C@@]43C)[C@@H]1CC[C@@H]2O — hepatocyte CLint (hepatocytes; 1 µM): 110 µL/min/10⁶ cells
CONC(=O)[C@H]1[C@@H](O)[C@@]2(O)c3c(OC)cc(OC)cc3O[C@@]2(c2ccc(OC)cc2)[C@@H]1c1ccccc1 — microsomal CLint (liver microsomes): 11.6 µL/min/mg
CC(C)C[C@H](NC(=O)[C@@H]1COCCCCCCC(=O)NCC(=O)N2CCC[C@H]2C(=O)N1)C(=O)[C@@]1(C)CO1 — scaled CLint (liver microsomes; 2 µM, 1 h): 51.7 mL/min/kg
O=C(O[C@H]1CCC[C@@]2(C1)OOC1(O2)C2CC3CC(C2)CC1C3)N1CCCCC1 (stereo partly shown) — microsomal CLint (liver microsomes): < 11.6 µL/min/mg
CN1C(=O)Cc2ccc(F)c(CCNCC[C@H]3CN(c4ccc5c(n4)NC(=O)CO5)C(=O)O3)c21 — hepatocyte CLint (hepatocytes; 0.5 µM): < 8.2 µL/min/10⁶ cells
COCC1=N[C@@]2(O)[C@H](C(=O)N(C)OC)[C@@H](c3ccccc3)[C@]3(c4ccc(OC)cc4)Oc4cc(OC)cc(OC)c4[C@]23N1 — microsomal CLint (liver microsomes; 1 µM, pH 7.4): 55.8 µL/min/mg
CNC(C)Cc1ccc2nsnc2c1 (stereo not shown) — scaled CLint (liver microsomes; 0.5 µM): 11.2 mL/min/kg
Cn1c(=O)ccc2ccc(F)c(CCNC[C@H]3CN(c4cnc5c(n4)NC(=O)CO5)C(=O)O3)c21 — hepatocyte CLint (hepatocytes; 0.5 µM): 2 µL/min/10⁶ cells
COc1ccc2c(c1)[C@]13CCCC[C@@H]1[C@H](C2)N(C)CC3 — hepatocyte CLint (hepatocytes; 0.5 µM, pH 7.4): 19 µL/min/10⁶ cells
